Experimental data from ChEMBL document CHEMBL4513216, “Probing the Open Global Health Chemical Diversity Library for Multistage-Active Starting Points for Next-Generation Antimalarials” (ACS Infect Dis, 2020).

Assay: Toxicity liver stage against HepG2, at 10uM
Type: cell-based
Parameters: test concentration 10 uM, cell line HepG2-A16-CD81EGFP
Settings: human, HepG2-A16-CD81EGFP cells; read-out: INHIBITION
How it was run: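 Uninfected HepG2-A16-CD81EGFP cells, 3 × 10^3 per well, 1536-well, plated on prespotted compound at 10 μM final, parasite-free screening media added to match infected plates; puromycin 10 μM positive, DMSO 0.5% negative; run in parallel with 48 h PbLuc assay at 37 °C, 5% CO2; viability by CellTiter-Glo luminescence, normalized to controls.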

Row | SMILES | cytotoxicity at 10 µM [%]
1 | O=C(Nc1cc(C(F)(F)F)c[nH]c1=O)c1ccco1 | -8.28
2 | c1ccc2c(Cc3nnc([C@H]4CCN(C5CCCCC5)C4)o3)c[nH]c2c1 | -0.00726
3 | Fc1ccc(-c2c[nH]c([C@@H]3COCCN3)n2)cc1 | -0.0368
4 | COCc1cc(C[C@@H]2CC[C@H](O)[C@@H](CN(C)C)O2)no1 | 12
5 | CCOC(=O)CNC(=O)Cn1c(-c2ccoc2)nc(C)c1C | -2.8
6 | CNC(=O)CN(C(=O)c1ccccc1)[C@H]1C[C@H]2CCOC[C@H]2C1 | -4.36
7 | COc1ccc(CNC(=O)CCCc2nnc3ccc(OC)nn23)cc1 | -5.36
8 | O=C(N[C@]12CC1CN(C(=O)c1ccco1)C2)c1ccco1 (some centres undefined) | -0.479
9 | O=C(NCC1CC1)C1CCC2(CCN(C(=O)c3cnccn3)CC2)O1 (centres undefined) | -9.28
10 | CCC(=O)N1CC[C@H](O)[C@@H]1Cc1ccccc1 | 0.081
11 | COC[C@H]1CC[C@H]2[C@H](CCN2C(=O)c2ccncc2F)O1 | -4.61
12 | Cc1noc([C@]23COC[C@H]2CN(C(=O)C2CCOCC2)C3)n1 | 9.46
13 | COc1nn(C)c2c1CCCN(C(=O)c1cccn1C)C2 | 1.53
14 | O=C1CC[C@H]2[C@H](CCN2C(=O)C2CCCO2)N1Cc1ccncc1 (some centres undefined) | 0.898
15 | CC(C)C(=O)Nc1cccc(C(=O)Nc2ccccn2)c1 | -2.37
16 | Cc1nn(C)cc1CN(C)C(=O)c1ccccn1 | 4.12
17 | CCC(CC)CN1CCN(CC(=O)Nc2ccc3nsnc3c2)CC1 | -13.8
18 | O=C(O)CSc1nccc(-c2ccc3c(c2)OCO3)n1 | -3.61
19 | CC(=O)Nc1nc(C2CCCN(C(=O)CN(C)C)C2)cs1 (centres undefined) | -43.4
20 | Cc1cnc(-c2nc(NC3CC3)ncc2-c2cc(C)no2)cn1 | -21.3
21 | NC(=O)CN1CCCC(Cc2ccc(N)nn2)C1 (centres undefined) | -31.1
22 | C[C@@H]1C[C@H](C(F)(F)F)n2nc(C3CCN(C(=O)C(C)(C)C)CC3)cc2N1 | -32.8

Row | SMILES | cytotoxicity at 10 µM [%]
23 | CN1CCCC(Cc2cncc(C(=O)NC3CC3)c2)C1 (centres undefined) | -25.6
24 | COCCN1CCCC1c1nccnc1Nc1ncc(C)s1 (centres undefined) | -7.99
25 | O=C(CN1CCCCC1)Nc1cc(C(F)(F)F)ccc1-n1cccc1 | 5.24
26 | CCC(CC)(CNC(C)=O)NC(C)c1ccccc1 (centres undefined) | 4.99
27 | Cc1cncc(C(=O)N(c2ccc(F)cn2)C2CCOCC2)c1 | 0.0591
28 | COC(=O)C1CCCCN1C(=O)c1ccccc1F (centres undefined) | 8.96
29 | NC(=O)c1ccc(NC(=O)c2ccncc2F)cn1 | 6.48
30 | Cc1csc(N(C)C(=O)C2CC(=O)N(CCc3ccccc3)C2)n1 (centres undefined) | -99.4
31 | Cc1nc(-c2ccc(CC(=O)N3CCN(C(=O)C4CC4)CC3)cc2)cs1 | 9.86
32 | O=C(NCc1ccc(N2CCCC2)nc1)N1CCc2sccc2C1 | -6.87
33 | COc1ccc(F)cc1C(C)NC(=O)Nc1nncs1 (centres undefined) | 12.4
34 | Cc1n[nH]c(C2CN(CC(=O)NCc3cccs3)CCO2)n1 (centres undefined) | -4.13
35 | Cc1noc(C(C)N2CCN(CC(=O)N3CCCC3)CC2)n1 (centres undefined) | 0.678
36 | COc1cccc(CC(=O)NCC(Cc2ccc(F)cc2)C(N)=O)c1 (centres undefined) | 4.78
37 | CN1CCN(C(=O)c2cnsn2)c2cc(F)ccc21 | -9.03
38 | CCC(CNC(=O)c1nc(=O)[nH][nH]1)Oc1cccc(F)c1 (centres undefined) | -6.76
39 | Cc1nc(C(=O)N(C)C2CC(=O)N(Cc3ccccc3)C2=O)cs1 (centres undefined) | 0.423
40 | CC(C)CNC(=O)c1ccc(NC(=O)NCC2CC2)cc1Cl | 7.71
41 | O=C(c1ccc(N2CCCC2)nn1)N1CCCc2ccc(F)cc21 | -1.7
42 | CNS(=O)(=O)CC(=O)NC(C)Cc1ccc(Br)cc1 (centres undefined) | -10.9
43 | Cc1cc(C(=O)O)c2c(Br)cccc2n1 | -0.575
44 | CC(Cn1cccn1)NC(=O)NCCCN1CCCCCC1=O (centres undefined) | 12.3

Row | SMILES | cytotoxicity at 10 µM [%]
45 | Cc1nsc(NC2CCOC3(CCCC3)C2)n1 (centres undefined) | 8.85
46 | Nc1cc(CCCNC(=O)NC2CC2)nn1-c1ccccc1 | 1.54
47 | Cc1cnn(CC2CCCN2Cc2coc(-c3cccs3)n2)c1 (centres undefined) | -3.01
48 | Cc1nc(C)n(CC2CN(Cc3cccc(C(N)=O)c3)CCO2)n1 (centres undefined) | 6.2
49 | Cc1ccc(N2CCc3ncnc(N(C)C)c3CC2)nn1 | -102
50 | CC1c2ncc(COCC3CC3)n2CCN1C(=O)c1ccn(C)n1 (centres undefined) | 0.993
51 | Cn1cc(-c2nnn3c2COC(CNC(=O)c2cccs2)C3)cn1 (centres undefined) | 3.31
52 | Cc1cc(C)c2c(NCCC34CCCN3CCC4)ncnc2n1 | -2.43
53 | CCn1c(C)nnc1SCCNc1cc(COC)ncn1 | 6.35
54 | CCS(=O)(=O)N1CCOC(CCCc2ccccc2)C1 (centres undefined) | -9.31
55 | CC(C)Cc1ncc2c(n1)CN(c1cc(NC3CC3)nc(N)n1)C2 | -5.82
56 | Cc1ccc(C)c2c(O)cc(CN[C@H]3CCCCNC3=O)nc12 | 5.63
57 | Cc1ccccc1CC1(C(=O)O)CCCN(c2ncccn2)C1 (centres undefined) | 1.25
58 | O=C(c1ccc(C2CCCN2)s1)N1CCN2CCC1CC2 (centres undefined) | -8.52
59 | O=C(CO)N1CCC2(CC1)CC(=O)N(Cc1cc(F)cc(F)c1)C2 | 9.92
60 | CCN(C)[C@H]1CN(C(=O)c2cccc(N3CCS(=O)(=O)CC3)c2)C[C@@H]1O | -5.62
61 | CCCOC1CCCN(c2nc(COC)nc3c2cnn3C)C1 (centres undefined) | -1.42
62 | CCCN1CCN(c2ccc(-c3nc(C)no3)cn2)CC1 | 8.95
63 | O=C(CCN1CCCO1)N1CC[C@@H](c2ccc3ccccc3c2)[C@H](O)C1 | -1.04
64 | O=C(CCc1cc2n(n1)CCCNC2)NCCS(=O)(=O)N1CCCC1 | 0.698
65 | Cc1nc(CN(Cc2cccnc2)Cc2ccsc2)c[nH]1 | 0.935
66 | CC1CCCN1Cc1ccccc1-c1nc(C(C)(C)C)cc(=O)[nH]1 (centres undefined) | 11.4

Row | SMILES | cytotoxicity at 10 µM [%]
67 | CCc1cc(N2CCCNCC2)n2nc(C)c(C)c2n1 | 4.46
68 | Cc1cc(C)n(CC2CN(CC(=O)N3CCC3)CCO2)n1 (centres undefined) | -10.7
69 | Cc1cnn(CCNCC(=O)NC(C)c2ccc3c(c2)OCCO3)c1 (centres undefined) | -1.58
70 | COc1cc(C)nc(N2CCN(C(=O)c3cccc(C#N)c3)CC2)n1 | -3.54
71 | NC(=O)C1CCN(C(=O)NCc2ccc(-c3ccn[nH]3)cc2)CC1 | -1.73
72 | Cc1ccc(C(=O)NCCSCc2cccs2)cn1 | -3.95
73 | CS(=O)(=O)NC(=O)c1nnn(-c2ccccc2)c1C1CC1 | -7.09
74 | Cc1noc(C2CCCN(C(=O)CCCNc3ncccn3)C2)n1 (centres undefined) | -3.92
75 | CCOc1ccc(C2CCCN2C(=O)NCCn2ccnc2)cc1 (centres undefined) | 0.632
76 | CC(=O)N1CCN(C(=O)CCn2c(C)nc3ccccc3c2=O)CC1 | -4.81
77 | Cc1nn(C)c(Cl)c1C1CCCN1Cc1ccccn1 (centres undefined) | -0.459
78 | COc1ccc(C(=O)N2CCCC(n3cncn3)C2)nn1 (centres undefined) | 5.58
79 | Cc1c(F)cc(C(=O)O)cc1S(=O)(=O)Nc1ccc(F)c(C#N)c1 | -6.02
80 | CN(C)C(=O)Cc1nc(CN2CCn3c(nnc3C3CC3)C2)cs1 | -9.66
81 | Cc1cnn(CC2CCCN2Cc2ncc(-c3ccccc3)o2)c1 (centres undefined) | -8.4
82 | O=C1CC[C@@H]2[C@@H](CCN2Cc2ccncc2)N1c1ccccc1 | -1.88
83 | O=C([C@H]1CN(CCc2ccccc2)C[C@H]2OCC[C@@H]12)N1CCCO1 | -9.49
84 | Cn1ncc2c1CN(Cc1ccc(F)cc1)CC2COCC1CC1 (centres undefined) | 9.55
85 | COc1ccc(N2CCCC3(C2)CN(c2cccnc2)CCO3)cc1 (centres undefined) | 6.59
86 | Cc1ccc(CN2CCc3[nH]nc(C(=O)N(C)C)c3C2)s1 | -7.55
87 | CC(C)CN1CCS(=O)(=O)[C@@H]2CCN(S(=O)(=O)c3ccccc3)CC[C@@H]21 | 3.62
88 | Cc1ncnc2c1CCN(Cc1nccs1)CC2 | 9.91

Row | SMILES | cytotoxicity at 10 µM [%]
89 | CS(=O)(=O)NCc1cnc2n1CCN(Cc1cccs1)CC2 | 3.04
90 | O=C(c1ccno1)N1CCO[C@@H]2CC(COCc3ccccn3)C[C@H]21 (some centres undefined) | -103
91 | Cn1nc(COCC2CC2)c2c1CN(C(=O)c1ccno1)CC2 | -5.91
92 | Fc1ccc(CN2CCc3ncnc(C4CCOC4)c3CC2)cc1 (centres undefined) | 12.3
93 | Cc1ccc(S(=O)(=O)NCC(C)(C)N)c(F)c1 | 7.42
94 | CNC(=O)CN1CCC2(CCCN(CC3CCOC3)C2)CC1 (centres undefined) | -107
95 | CN1CCn2c(-c3cccc(F)c3)cnc2C12CCN(CC1CC1)CC2 | 8.13
96 | Cc1ccc(CS(=O)(=O)N2Cc3c(CN(C)C)nn(C)c3C2)cc1 | -98.2
97 | CC(C)N(C)C[C@H]1C[C@@H]2CN(Cc3ccco3)C[C@@H]2O1 | -4.22
98 | CNC(=O)CN1CCO[C@H]2CN(CC3CCOC3)C[C@H]21 (some centres undefined) | 7.64
99 | Cn1ccnc1CN1CCC2(CC1)CCN(c1cncnc1)C2=O | -65
100 | COCCN1CCC2(CCCN(Cc3ccoc3)C2)C1=O (centres undefined) | 0.582
101 | CC1=N[C@@]2(CC[C@@H]3CN(Cc4ccc(C)cc4)C[C@@H]32)C(=O)N1CC1CC1 | 1.7
102 | Cc1ccc(CN2C[C@@H]3CN(C(=O)c4cccn4C)C[C@@H]3C2)cc1 | -4.25
103 | CN(C)[C@@H]1CN(C(=O)CCc2ccccc2)[C@@H]2CCCO[C@H]12 | -3.02
104 | CC(C)N1CCC(c2nc3ccc(-c4ccnn4C)cn3n2)CC1 | 14.9
105 | CC(C)NC(=O)C1c2c(ncn2C(C)C)CCN1Cc1ccccc1 (centres undefined) | 0.167
106 | Cc1ccc(CN2CC[C@H]3[C@H]2CCN3S(=O)(=O)C2CC2)cc1 | 10.2
107 | CC(C)CN1CCCC2(CCN(c3ccc(C#N)cn3)C2)C1 (centres undefined) | 5.22
108 | COCC1N(C(=O)Nc2ccccc2)C2CCC1(O)CC2 (centres undefined) | 3.15
109 | CN1[C@@H]2CC[C@H]1CN(C(=O)c1sccc1S(N)(=O)=O)CC2 | 1.95
